ChEMBL document CHEMBL1126896, “Preparation and anti-HIV activity of O-acylated heparin and dermatan sulfate derivatives with low anticoagulant effect” (J Med Chem, 1993)

Experiments:
MT4 [1] = experiment: Selectivity index for CC50 (cytotoxic concentration based on the reduction of the viability of mock-infected MT-4 cells) to that of EC50 against HIV-1; assay type: functional
How it was run: (§1)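 MT-4 cells at 3 × 10^5 cells/mL were infected with HIV-1 IIIB or HIV-2 ROD at 100 CCID50/mL, or mock-infected, alongside serial compound dilutions. Viability was read by MTT after 5 days at 37 °C. CC50 comes from mock-infected cells and EC50 from protection against cytopathicity. Index = CC50/EC50.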

[2] = system: Human immunodeficiency virus 2; experiment: Antiviral activity against HIV-2 infected with LAV-2 EHO; assay type: functional, organism-based
[3] = system: Human immunodeficiency virus 1; experiment: Antiviral activity against HIV-1 infected with HTLVIIIB (TIBO); assay type: functional, organism-based
[4] = system: Simian immunodeficiency virus; experiment: Antiviral activity against SIV; assay type: functional, organism-based
MT4 [5] = experiment: Effective concentration to achieve 50% protection of MT-4 cells against the cytopathic effect of HIV-2; assay type: functional, cell-based
[6] = system: Human immunodeficiency virus 1; experiment: Antiviral activity against HIV-1 infected with HTLVIIIB; assay type: functional, organism-based
[7] = system: Human immunodeficiency virus 1; experiment: Antiviral activity against HIV-1 infected with HIV-1HE; assay type: functional, organism-based
HuT78 [8] = experiment: Giant-cell formation between persistently HIV-1 infected HUT-78 cells and uninfected MOLT-4 cells; assay type: functional, cell-based
How it was run: (§2)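 MOLT-4 cells were co-cultured with an equal number of HUT-78 cells persistently infected with HIV-1 IIIB or HIV-2 ROD, with varying compound concentrations. Syncytia were counted by flow cytofluorography after 24 h. EC50 is the concentration giving 50% protection against giant-cell formation.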

[9] = system: Human immunodeficiency virus 2; experiment: Antiviral activity against HIV-2 infected with LAV-2 ROD; assay type: functional, organism-based
[10] = In vitro anticoagulant activity determined by clotting test of activated partial thromboplastin time (APTT) on a pool of human plasma; assay type: functional
How it was run: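 Activated partial thromboplastin time clotting test on pooled human plasma, run on an automatic coagulometer. Activities were calculated according to the European Pharmacopoeia.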

[11] = system: Human immunodeficiency virus 1; experiment: Antiviral activity against HIV-1 infected with […]; assay type: functional, organism-based
MT4 [12] = experiment: Selectivity index for CC50 (cytotoxic concentration based on reduction of viability of mock-infected MT-4 cells) to that of EC50 against HIV-2; assay type: functional; how it was run: as §1
MT4 [13] = experiment: Effective concentration to achieve 50% protection of MT-4 cells against the cytopathic effect of HIV-1; assay type: functional, cell-based
HuT78 [14] = experiment: Giant-cell formation between persistently HIV-2 infected HUT-78 cells and uninfected MOLT-4 cells; assay type: functional, cell-based; how it was run: as §2
[15] = Homo sapiens, MT4, read-out: EC50
[16] = Homo sapiens, HuT78, read-out: EC50

SMILES | Selectivity index (MT4 [1]) | EC50 [2] | EC50 [3] | EC50 [4] | EC50 (MT4 [5]; [15]) | EC50 [6] | EC50 [7] | EC50 (HuT78 [8]; [16]) | EC50 [9] | APTT [10] | EC50 [11] | Selectivity index (MT4 [12]) | EC50 (MT4 [13]; [15]) | EC50 (MT4 [5]; mt4) | EC50 (HuT78 [14]; hut78) | EC50 (HuT78 [8]; hut78) | EC50 (MT4 [13]; mt4) | EC50 (HuT78 [14]; [16])
CC(=O)OC/C(=C\C(=O)[O-])OC1OC(COS(=O)(=O)[O-])C(OC2OC(C(=O)[O-])C(OC3OC(COS(=O)(=O)[O-])C(OC4OC(C(=O)[O-])C(OC5OC(CS(=O)(=O)[O-])C(O)C(OC(C)=O)C5NS(=O)(=O)[O-])C(OC(C)=O)C4OS(=O)(=O)[O-])C(OC(C)=O)C3NS(=O)(=O)[O-])C(OC(C)=O)C2OS(=O)(=O)[O-])C(OC(C)=O)C1NS(=O)(=O)[O-].[Na+].[Na+].[Na+].[Na+].[Na+].[Na+].[Na+].[Na+].[Na+].[Na+].[Na+] (centres undefined) | >943 | 4.3 µg/mL | 0.6 µg/mL | 7.4 µg/mL | 0.59 µg/mL | 0.5 µg/mL | 1.5 µg/mL | 165 µg/mL | 2.2 µg/mL | 10 IU mg-1 | 1.3 µg/mL | >847 | 0.53 µg/mL |  |  |  |  | 
CCCCCC(=O)OC/C(=C\C(=O)[O-])OC1OC(COS(=O)(=O)[O-])C(OC2OC(C(=O)[O-])C(OC3OC(COS(=O)(=O)[O-])C(OC4OC(C(=O)[O-])C(OC5OC(CS(=O)(=O)[O-])C(O)C(OC(=O)CCCCC)C5NS(=O)(=O)[O-])C(OC(=O)CCCCC)C4OS(=O)(=O)[O-])C(OC(=O)CCCCC)C3NS(=O)(=O)[O-])C(OC(=O)CCCCC)C2OS(=O)(=O)[O-])C(OC(=O)CCCCC)C1NS(=O)(=O)[O-].[Na+].[Na+].[Na+].[Na+].[Na+].[Na+].[Na+].[Na+].[Na+].[Na+].[Na+] (stereo in doubt; 3h) | >5000 |  |  |  |  |  |  |  |  | 6 IU mg-1 |  | >1250 |  | 0.4 µg/mL | 50 µg/mL | 3 µg/mL | 0.1 µg/mL | 
COc1ccc(COC(=O)/C=C(\CO)OC2OC(COS(=O)(=O)[O-])C(OC3OC(C(=O)OCc4ccc(OC)cc4)C(OC4OC(COS(=O)(=O)[O-])C(OC5OC(C(=O)OCc6ccc(OC)cc6)C(OC6OC(COS(=O)(=O)[O-])C(O)C(O)C6NS(=O)(=O)[O-])C(O)C5OS(=O)(=O)[O-])C(O)C4NS(=O)(=O)[O-])C(O)C3OS(=O)(=O)[O-])C(O)C2NS(=O)(=O)[O-])cc1.[Na+].[Na+].[Na+].[Na+].[Na+].[Na+].[Na+].[Na+] (centres undefined) | >5000 |  |  |  | 4.3 µg/mL |  |  | > 100 µg/mL |  | 4 IU mg-1 |  | >119 | 0.1 µg/mL |  |  |  |  | > 100 µg/mL
CCCCCC(=O)OC/C(=C\C(=O)[O-])OC1OC(COS(=O)(=O)[O-])C(OC2OC(C(=O)[O-])C(OC3OC(COS(=O)(=O)[O-])C(OC4OC(C(=O)[O-])C(OC5OC(CS(=O)(=O)[O-])C(O)C(OC(=O)CCCCC)C5NS(=O)(=O)[O-])C(OC(=O)CCCCC)C4OS(=O)(=O)[O-])C(OC(=O)CCCCC)C3NS(=O)(=O)[O-])C(OC(=O)CCCCC)C2OS(=O)(=O)[O-])C(OC(=O)CCCCC)C1NS(=O)(=O)[O-].[Na+].[Na+].[Na+].[Na+].[Na+].[Na+].[Na+].[Na+].[Na+].[Na+].[Na+] (stereo in doubt; 3f) | >2500 |  |  |  |  |  |  |  |  | 4 IU mg-1 |  | >500 |  | 1 µg/mL | 100 µg/mL | 7 µg/mL | 0.2 µg/mL | 
CCCC(=O)OC/C(=C\C(=O)[O-])OC1OC(COS(=O)(=O)[O-])C(OC2OC(C(=O)[O-])C(OC3OC(COS(=O)(=O)[O-])C(OC4OC(C(=O)[O-])C(OC5OC(COS(=O)(=O)[O-])C(O)C(OC(=O)CCC)C5NC(C)=O)C(OC(=O)CCC)C4OS(=O)(=O)[O-])C(OC(=O)CCC)C3NC(C)=O)C(OC(=O)CCC)C2OS(=O)(=O)[O-])C(OC(=O)CCC)C1NC(C)=O.[Na+].[Na+].[Na+].[Na+].[Na+].[Na+].[Na+].[Na+] (centres undefined) | >1000 |  |  |  | 1.2 µg/mL |  |  | 15 µg/mL |  | 6 IU mg-1 |  | >417 | 0.5 µg/mL |  |  |  |  | 20 µg/mL
CC(=O)NC1C(OC2C(C(=O)[O-])OC(OC3C(COS(=O)(=O)[O-])OC(OC4C(C(=O)[O-])OC(OC5C(COS(=O)(=O)[O-])OC(O/C(=C/C(=O)[O-])CO)C(NC(C)=O)C5O)C(OS(=O)(=O)[O-])C4O)C(NC(C)=O)C3O)C(OS(=O)(=O)[O-])C2O)OC(COS(=O)(=O)[O-])C(O)C1O.[Na+].[Na+].[Na+].[Na+].[Na+].[Na+].[Na+].[Na+] (centres undefined) | >122 |  |  |  | 2.7 µg/mL |  |  | 500 µg/mL |  | 2.4 IU mg-1 |  | >185 | 4.1 µg/mL |  |  |  |  | 60 µg/mL
O=C(/C=C(\CO)OC1OC(COS(=O)(=O)[O-])C(OC2OC(C(=O)OCc3ccccc3)C(OC3OC(COS(=O)(=O)[O-])C(OC4OC(C(=O)OCc5ccccc5)C(OC5OC(COS(=O)(=O)[O-])C(O)C(O)C5NS(=O)(=O)[O-])C(O)C4OS(=O)(=O)[O-])C(O)C3NS(=O)(=O)[O-])C(O)C2OS(=O)(=O)[O-])C(O)C1NS(=O)(=O)[O-])OCc1ccccc1.[Na+].[Na+].[Na+].[Na+].[Na+].[Na+].[Na+].[Na+] (centres undefined) | >1515 |  |  |  | 0.4 µg/mL |  |  | 1 µg/mL |  | 4 IU mg-1 |  | >1250 | 0.33 µg/mL |  |  |  |  | 2 µg/mL
CCCCOC(=O)/C=C(\COC(=O)CCC)OC1OC(COS(=O)(=O)[O-])C(OC2OC(C(=O)OCCCC)C(OC3OC(COS(=O)(=O)[O-])C(OC4OC(C(=O)OCCCC)C(OC5OC(COS(=O)(=O)[O-])C(O)C(OC(=O)CCC)C5NS(=O)(=O)[O-])C(OC(=O)CCC)C4OS(=O)(=O)[O-])C(OC(=O)CCC)C3NS(=O)(=O)[O-])C(OC(=O)CCC)C2OS(=O)(=O)[O-])C(OC(=O)CCC)C1NS(=O)(=O)[O-].[Na+].[Na+].[Na+].[Na+].[Na+].[Na+].[Na+].[Na+] (centres undefined) | >1785 |  |  |  | 0.27 µg/mL |  |  | 4 µg/mL |  | 5 IU mg-1 |  | >1850 | 0.28 µg/mL |  |  |  |  | 4 µg/mL
C=CCOC(=O)/C=C(\CO)OC1OC(COS(=O)(=O)[O-])C(OC2OC(C(=O)OCC=C)C(OC3OC(COS(=O)(=O)[O-])C(OC4OC(C(=O)OCC=C)C(OC5OC(COS(=O)(=O)[O-])C(O)C(O)C5NS(=O)(=O)[O-])C(O)C4OS(=O)(=O)[O-])C(O)C3NS(=O)(=O)[O-])C(O)C2OS(=O)(=O)[O-])C(O)C1NS(=O)(=O)[O-].[Na+].[Na+].[Na+].[Na+].[Na+].[Na+].[Na+].[Na+] (centres undefined) | >2500 |  |  |  | 1 µg/mL |  |  | 100 µg/mL |  | 2 IU mg-1 |  | >500 | 0.2 µg/mL |  |  |  |  | 3 µg/mL
CCCCOC(=O)/C=C(\CO)OC1OC(COS(=O)(=O)[O-])C(OC2OC(C(=O)OCCCC)C(OC3OC(COS(=O)(=O)[O-])C(OC4OC(C(=O)OCCCC)C(OC5OC(COS(=O)(=O)[O-])C(O)C(O)C5NC(C)=O)C(O)C4OS(=O)(=O)[O-])C(O)C3NC(C)=O)C(O)C2OS(=O)(=O)[O-])C(O)C1NC(C)=O.[Na+].[Na+].[Na+].[Na+].[Na+] (centres undefined) | >77 |  |  |  | 2.5 µg/mL |  |  | 100 µg/mL |  | 1.2 IU mg-1 |  | >200 | 6.5 µg/mL |  |  |  |  | 20 µg/mL
CCCC(=O)OC/C(=C\C(=O)[O-])O[C@H]1O[C@H](COS(=O)(=O)[O-])[C@@H](O[C@@H]2O[C@@H](C(=O)[O-])[C@@H](O[C@H]3O[C@H](COS(=O)(=O)[O-])[C@@H](O[C@@H]4O[C@@H](C(=O)[O-])[C@@H](O[C@H]5O[C@H](CS(=O)(=O)[O-])[C@@H](O)[C@H](OC(=O)CCC)[C@H]5NS(=O)(=O)[O-])[C@H](OC(=O)CCC)[C@H]4OS(=O)(=O)[O-])[C@H](OC(=O)CCC)[C@H]3NS(=O)(=O)[O-])[C@H](OC(=O)CCC)[C@H]2OS(=O)(=O)[O-])[C@H](OC(=O)CCC)[C@H]1NS(=O)(=O)[O-].[Na+].[Na+].[Na+].[Na+].[Na+].[Na+].[Na+].[Na+].[Na+].[Na+].[Na+] (stereo in doubt; 4g) |  | 1.3 µg/mL | 0.3 µg/mL | 5.9 µg/mL |  | 0.1 µg/mL | 0.9 µg/mL |  | 0.7 µg/mL | 8.5 IU mg-1 | 0.1 µg/mL | >2141 |  | 0.17 µg/mL |  | 31.9 µg/mL |  | 
CCCCCCCCOC(=O)/C=C(\CO)OC1OC(COS(=O)(=O)[O-])C(OC2OC(C(=O)OCCCCCCCC)C(OC3OC(COS(=O)(=O)[O-])C(OC4OC(C(=O)OCCCCCCCC)C(OC5OC(COS(=O)(=O)[O-])C(O)C(O)C5NS(=O)(=O)[O-])C(O)C4OS(=O)(=O)[O-])C(O)C3NS(=O)(=O)[O-])C(O)C2OS(=O)(=O)[O-])C(O)C1NS(=O)(=O)[O-].[Na+].[Na+].[Na+].[Na+].[Na+].[Na+].[Na+].[Na+] (stereo in doubt; 7f) | >714 |  |  |  |  |  |  | 4 µg/mL |  | 3 IU mg-1 |  | >454 | 0.7 µg/mL | 1.1 µg/mL |  |  |  | 18 µg/mL
